Measured values pooled from the literature.
Compare with care: the assays were run in different laboratories.

SMILES	target or system	test	test system	setting	endpoint	result
CC(C)CC(=O)OC[C@H]1O[C@@](C#N)(c2ccc3c(N)ncnn23)[C@H](O)[C@@H]1O	HEp-2	cell growth or viability, CCK-8	–	5 days	CC50	> 100 µM
O=C1NC2(CCC2)C(=O)N1c1ccc(F)c(C(F)(F)F)c1	–	metabolic stability	human, liver microsomes	–	microsomal CLint	11 µL/min/mg
CC/C(=C(\c1ccccc1)c1ccc(OCCN(C)C)cc1)c1ccccc1	MCF7	cell growth or viability, resazurin	–	72 h	IC50	18.2 µM
Cc1[nH]c(C)c(S(=O)(=O)Nc2ccc(S(=O)(=O)F)c(Cl)c2)c1C(=O)N1CCC(F)(F)C1	–	metabolic stability	human, liver microsomes	–	microsomal CLint	31.7 µL/min/mg
COc1ccc(NC(=O)N2CCCCN3[C@H](CN(C)C)[C@H](c4ccc(C#Cc5ccccc5)cc4)[C@@H]3C2)cc1	THP-1	cell growth or viability, ATP luminescence	–	72 h	CC50	2.87 µM
N#C[C@@]1(n2ccc(N)nc2=O)O[C@H](CO)[C@@H](O)[C@H]1O	Calu-3	cell growth or viability	–	–	CC50	> 100 µM
CC(C)CCC(=O)N[C@H]1[C@H]([C@H](O)[C@H](O)CO)OC(C(=O)O)=C[C@@H]1O	–	shake flask	aqueous buffer	2 h, pH 7.4	logD	-0.88
CC(C)(C)[C@H](NC(=O)C(F)(F)F)C(=O)N1C[C@H]2[C@@H]([C@H]1C(=O)N[C@H](C#N)C[C@@H]1CCNC1=O)C2(C)C	Calu-3	cell growth or viability	–	–	CC50	> 100 µM
Cc1[nH]c(C)c(S(=O)(=O)Nc2ccc(S(F)(F)(F)(F)F)c(Cl)c2)c1C(=O)N1CCC(F)(F)C1	–	metabolic stability	rat, liver microsomes	–	microsomal CLint	20.5 µL/min/mg
CC(C)Cc1cn([C@H]2[C@H]([C@H](O)[C@H](O)CO)OC(C(=O)O)=C[C@@H]2O)nn1	–	shake flask	aqueous buffer	2 h, pH 7.4	logD	-0.54
CC1(CC(F)(F)F)NC(=O)N(c2ccc(F)c(C(F)(F)F)c2)C1=O (centres unmarked)	–	metabolic stability	human, liver microsomes	–	microsomal CLint	< 7 µL/min/mg
